# Experimental data from ChEMBL document CHEMBL2046342, “Re-engineering aryl methylcarbamates to confer high selectivity for inhibition of Anopheles gambiae versus human acetylcholinesterase” (2012).
# What was measured:
# [1] = molecular target: Acetylcholinesterase (Anopheles gambiae) (UniProt Q869C3); experiment: Inhibition of Anopheles gambiae AChE expressed in Escherichia coli after 6 mins by Ellman assay
# How it was run: (§1)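 Time-dependent inactivation of recombinant AgAChE (purified to 2,500 ± 100 U/mg) monitored by Ellman assay. Residual velocity (v/v0) was measured against incubation time at fixed inhibitor levels, and kobs came from the ln(v/v0) vs t slope. kobs at three or more [I] was plotted against [I], and the linear slope gave apparent second-order ki (mM⁻¹ min⁻¹). Final DMSO was constant at 0.1% (v/v).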
# [2] = Selectivity ratio of Ki for Anopheles gambiae AChE to Ki for human recombinant AChE
# How it was run: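 Ratio ki(Ag)/ki(h) of apparent second-order inactivation constants, both from Ellman-assay kobs vs [I] slopes using purified recombinant AgAChE and recombinant hAChE. Error in the ratio was computed by standard propagation of error.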
# [3] = molecular target: Acetylcholinesterase (Homo sapiens) (UniProt P22303); experiment: Inhibition of human recombinant AChE after 6 mins by Ellman assay
# How it was run: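 Recombinant human AChE was assayed by Ellman method for time-dependent inactivation at fixed inhibitor concentrations. Pseudo-first-order kobs was taken from ln(v/v0) vs incubation time. Three or more inhibitor levels gave kobs vs [I], and its linear slope gave apparent ki (mM⁻¹ min⁻¹). DMSO was held at 0.1% (v/v) final.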
# [4] = molecular target: Acetylcholinesterase (Anopheles gambiae) (UniProt Q869C3); experiment: Inhibition of Anopheles gambiae AChE at 6 uM after 1 hr
# [5] = test system: Anopheles gambiae; experiment: Toxicity in Anopheles gambiae G3 assessed as mortality treated as tarsal contact using dried filter papers after 24 hrs; format: functional; details: G3, 24 h
# [6] = test system: Anopheles gambiae; experiment: Toxicity in anesthetized Anopheles gambiae G3 assessed as mortality treated as topical application assessed per mosquito after 24 hrs; format: functional
# [7] = molecular target: Acetylcholinesterase (Anopheles gambiae) (UniProt Q869C3); experiment: Inhibition of Anopheles gambiae AChE; details: concentration not given here; how it was run: as §1
# [8] = test system: Anopheles gambiae; experiment: Toxicity in Anopheles gambiae G3 assessed as mortality at 250 ug/ml treated as tarsal contact using dried filter papers after 24 hrs; format: functional
# How it was run: (§2)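 Tarsal contact assay. Filter papers were treated with ethanolic carbamate solutions and dried, and adult Anopheles gambiae were exposed for 1 h. Mortality was scored after 24 h. Concentrations refer to the solutions used to treat the papers.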
# [9] = test system: Anopheles gambiae; experiment: Toxicity in Anopheles gambiae G3 assessed as mortality at 1000 ug/ml treated as tarsal contact using dried filter papers after 24 hrs; format: functional; how it was run: as §2
# [10] = Selectivity ratio of Torpedo californica AChE to human AChE
# Chain of Acetylcholinesterase (Anopheles gambiae) (Q869C3 39-737 limits assumed): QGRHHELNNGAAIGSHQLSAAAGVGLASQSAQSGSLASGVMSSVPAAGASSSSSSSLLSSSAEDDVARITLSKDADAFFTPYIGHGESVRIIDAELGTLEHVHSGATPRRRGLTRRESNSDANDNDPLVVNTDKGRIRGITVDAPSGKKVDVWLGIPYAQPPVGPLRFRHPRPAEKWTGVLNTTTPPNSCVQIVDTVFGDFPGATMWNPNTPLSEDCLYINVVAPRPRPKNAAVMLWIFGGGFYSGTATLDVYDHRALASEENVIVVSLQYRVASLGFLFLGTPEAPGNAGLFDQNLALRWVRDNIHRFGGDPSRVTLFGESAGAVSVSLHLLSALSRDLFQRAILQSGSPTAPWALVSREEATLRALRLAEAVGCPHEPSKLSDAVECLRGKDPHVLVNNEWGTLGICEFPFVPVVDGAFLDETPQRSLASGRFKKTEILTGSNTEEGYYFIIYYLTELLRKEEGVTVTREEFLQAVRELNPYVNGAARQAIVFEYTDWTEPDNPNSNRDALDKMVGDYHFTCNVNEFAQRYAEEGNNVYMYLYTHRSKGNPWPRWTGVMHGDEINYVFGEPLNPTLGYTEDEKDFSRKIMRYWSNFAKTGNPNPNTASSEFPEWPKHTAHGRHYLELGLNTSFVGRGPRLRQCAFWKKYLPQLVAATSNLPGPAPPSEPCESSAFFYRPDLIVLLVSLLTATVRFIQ
# Chain of Acetylcholinesterase (Homo sapiens) (P22303 whole entry): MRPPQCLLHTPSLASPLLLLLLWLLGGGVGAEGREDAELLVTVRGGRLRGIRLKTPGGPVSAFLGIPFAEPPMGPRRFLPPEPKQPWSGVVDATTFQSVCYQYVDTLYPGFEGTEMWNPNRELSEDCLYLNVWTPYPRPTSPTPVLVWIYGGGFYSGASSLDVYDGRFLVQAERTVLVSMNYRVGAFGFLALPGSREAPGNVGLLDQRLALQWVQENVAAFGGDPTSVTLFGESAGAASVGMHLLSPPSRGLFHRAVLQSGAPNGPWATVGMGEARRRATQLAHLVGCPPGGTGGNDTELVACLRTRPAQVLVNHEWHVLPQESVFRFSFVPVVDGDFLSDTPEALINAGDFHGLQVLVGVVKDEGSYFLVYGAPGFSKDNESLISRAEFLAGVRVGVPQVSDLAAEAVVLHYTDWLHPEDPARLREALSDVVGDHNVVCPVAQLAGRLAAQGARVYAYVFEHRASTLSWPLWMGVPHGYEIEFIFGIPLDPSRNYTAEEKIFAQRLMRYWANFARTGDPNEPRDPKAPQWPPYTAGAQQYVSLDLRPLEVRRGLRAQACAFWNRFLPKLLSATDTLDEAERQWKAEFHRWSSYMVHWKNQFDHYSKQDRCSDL
SMILES,apparent second-order inhibition rate constant ki [1] [M⁻¹ s⁻¹],Ratio Ki [2],Kinact [3] [M⁻¹ s⁻¹],inhibition [4] [%],LC50 [5] [µg/mL],LD50 [6] [ng],inhibition [7] [%],Activity [8] [%],Activity [9] [%],Selectivity ratio [10]
CNC(=O)Oc1ccccc1OCC1CCCCC1,8,2.3,3.5,–,–,–,–,–,–,–
C[N+](C)(C)CCCCCCCCCCCCCCCCCCSS(C)(=O)=O,–,–,–,> 95,–,–,–,–,–,–
CCC(C)(C)c1cccc(OC(=O)NC)c1,127000,9.7,13100,–,115,–,–,–,–,–
C=C(C)COc1ccccc1OC(=O)NC,1040,84,12.3,–,–,–,–,–,–,–
CNC(=O)Oc1cccc(C(C)(C)C)c1,25200,12,2100,–,37,4.5,–,–,–,–
CNC(=O)Oc1ccccc1,45.8,13,3.33,–,–,–,–,–,–,–
CCC(CC)CCc1ccccc1OC(=O)NC,1260,100,12.5,–,–,–,–,–,–,–
CCC(C)(c1cccc(OC(=O)NC)c1)C(F)(F)F (racemic),54500,8.7,6250,–,68,–,–,–,–,–
CNC(=O)Oc1cccc2c1OC(C)(C)C2 [CARBOFURAN],43700,6.1,7130,–,16,0.85,49,–,–,–
CNC(=O)Oc1cccc(CCC(C)C)c1,4530,53,86.7,–,342,–,–,–,–,–
CCC(C)c1cccc(OC(=O)NC)c1 (racemic),167000,5.3,31800,–,31,1.6,–,–,–,–
CNC(=O)Oc1cccc(CC(C)C)c1,2580,28,91.7,–,–,–,–,–,–,–
CCC(C)(CC)c1cccc(OC(=O)NC)c1,88000,9.5,9220,–,–,–,–,72,–,–
CNC(=O)Oc1cccc(C(C)C)c1,54500,8.5,6380,–,–,–,–,–,–,–
CCC(CC)COc1ccccc1OC(=O)NC,4250,530,8,–,–,81,–,–,27,–
CCCC(C)(C)c1cccc(OC(=O)NC)c1,112000,4.9,22700,–,236,–,–,–,–,–
CNC(=O)Oc1ccccc1OC(C)C [PROPOXUR],4430,16,283,–,39,3.2,49,–,–,–
CCC(CC)CSc1ccccc1OC(=O)NC,30800,130,242,–,–,10,–,–,27,–

SMILES,apparent second-order inhibition rate constant ki [1] [M⁻¹ s⁻¹],Ratio Ki [2],Kinact [3] [M⁻¹ s⁻¹],inhibition [4] [%],LC50 [5] [µg/mL],LD50 [6] [ng],inhibition [7] [%],Activity [8] [%],Activity [9] [%],Selectivity ratio [10]
CNC(=O)Oc1cccc2ccccc12,–,–,–,–,–,–,49,–,–,–
CNC(=O)Oc1cccc(C)c1 [METOLCARB],287,33,8.67,–,712,–,–,–,–,–
CNC(=O)Oc1ccccc1OCC(C)C,880,81,10.8,–,290,19,–,–,–,–
CCN(C)C(=O)Oc1cccc([C@H](C)N(C)C)c1,–,–,–,–,–,–,–,–,–,1500
CNC(=O)Oc1cccc([Si](C)(C)C)c1,10800,9.6,1130,–,–,–,–,–,–,–
CNC(=O)Oc1cccc(C(C)(C)C(F)(F)F)c1,26300,11,2320,–,61,–,–,–,–,–
C=C(C)CSc1ccccc1OC(=O)NC,6900,55,125,–,317,12,–,–,–,–
CNC(=O)Oc1ccccc1OCC1CCCC1,163,36,4.67,–,–,–,–,–,–,–
CCC(C)COc1ccccc1OC(=O)NC (racemic),2080,216,9.67,–,445,33,–,–,–,–
CCCc1cccc(OC(=O)NC)c1,14700,14,1060,–,41,–,–,–,–,–
CCC(CC)COc1cccc(OC(=O)NC)c1,480,5.8,83.3,–,–,–,–,–,–,–
CCC(C)CSc1ccccc1OC(=O)NC (racemic),13400,48,280,–,–,–,–,–,–,–
CNC(=O)Oc1cccc2c1OC(C)(C)O2 [BENDIOCARB],14000,7.6,1850,–,16,0.74,49,–,–,–
CCCCc1cccc(OC(=O)NC)c1,12400,23,535,–,237,–,–,–,–,–
CC[Si](C)(C)c1cccc(OC(=O)NC)c1,25200,14,1830,–,169,8,–,–,–,–
CNC(=O)Oc1ccccc1SCC(C)C,8770,81,108,–,212,10,–,–,–,–
CNC(=O)Oc1ccccc1SC,1150,14,85,–,–,–,–,–,–,–
CNC(=O)Oc1ccccc1C,21.8,5.4,4,–,–,–,–,–,–,–
